Bioassay records from PubChem BioAssay.
Compounds with a hit are over-represented: about 1.6% of the library has one in this group of screens.
NOD2 RIPK2 PPI: inhibitors of human NOD2-RIPK2 interaction. CHO BLA complementation NOD2-RIPK2, CCF4 ratio. inhibition, % at 4.98 µM. hit rate 0.38% among 360,000. AID 624267; in the data active means inhibition above about 21%;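 further: 0% = vehicle only and 100% = reference blocker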
TLR4-MyD88 BLA: TLR4-MyD88 interaction inhibition in cells | O00206+Q99836 | HeLa CL3-4 TLR4/MyD88 BLA complementation, FRET ratio | inhibition, % at 8.4 µM | hit rate 0.18% among 200,000; in the data active means inhibition above about 25%;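 further: 0% = vehicle and 100% = reference inhibitor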
Dynein transport: blocks dynein driven cargo transport along microtubules | hit rate 0.47% among 220,000 | 3617.4 mouse cells, GR-EGFP nuclear translocation imaging; test concentration mostly 20 µM; stimulated with dexamethasone, 1 µM; hits give low values | z-score, hits read low;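 active means plate z-score of nuclear minus cytoplasmic receptor signal below a set negative limit, without overly bright fluorescence or cell loss, cut at about -3.5 in these data, passing the limit was not always enough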;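 further: z-score of nuclear minus cytoplasmic ring GR-EGFP intensity difference per well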
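medium = tetracycline-free induction medium containing charcoal-stripped FBS | also added = 1.0 µM final dexamethasone stimulus | schedule = 48 h induction, 1 h compound, 30 min dex at 37 °C | technique = fixed, Hoechst-stained cells imaged at 10x for EGFP | measure = GR-EGFP nuclear translocation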
ABHD5 PLIN5 PPI: inhibitors of human ABHD5-perilipin-5 interaction | Split G. princeps luciferase complementation, luminescence, 4 h | inhibition, % at 4 µM | hit rate 0.78% among 360,000;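 active means inhibition above the mean inhibition across every tested compound plus 3 SD, cut at about 22% in these data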;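 further: 0% = DMSO only wells and the 100% control is not disclosed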
TLR9-MyD88 inh: blocks human TLR9 binding to MyD88. Q9NR96+Q99836. CHO BLA complementation TLR9-MyD88, CCF4 FRET ratio. inhibition, % at 4.98 µM. hit rate 0.21% among 340,000. AID 504734;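 active means inhibition above the mean over all tested compounds plus 3 SD, cut at about 21% in these data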;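 further: 0% = DMSO only wells and 100% = clavulanate BLA inhibitor control wells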
Beta2AR agonist: human beta-2 adrenergic receptor agonism by FAP; hit rate 0.43% among 340,000; P07550; response, % (test concentration not listed); Am2.2-beta2AR cells, FAP receptor internalization, flow cytometry; AID 504454;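 active means response above a set limit, near 3 SD of response in nonfluorescent compounds, cut at about 42% in these data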
Target sequence (P07550 whole entry, looked up): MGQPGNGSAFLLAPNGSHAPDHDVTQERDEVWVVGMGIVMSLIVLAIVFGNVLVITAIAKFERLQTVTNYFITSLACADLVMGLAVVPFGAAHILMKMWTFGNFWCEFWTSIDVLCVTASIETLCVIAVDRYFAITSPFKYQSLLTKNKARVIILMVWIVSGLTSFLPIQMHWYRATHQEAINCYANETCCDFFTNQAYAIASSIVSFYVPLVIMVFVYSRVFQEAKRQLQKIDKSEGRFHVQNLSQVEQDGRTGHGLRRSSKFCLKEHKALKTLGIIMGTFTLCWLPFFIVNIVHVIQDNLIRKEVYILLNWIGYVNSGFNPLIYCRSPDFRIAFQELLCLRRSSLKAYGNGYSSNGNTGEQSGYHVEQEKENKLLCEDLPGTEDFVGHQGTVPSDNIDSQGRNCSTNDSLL
* marks the source's active call; other numbers are inactive results; i = inactive; . = no result given; ! = not confirmed by another sample.

SMILES | NOD2 RIPK2 PPI | TLR4-MyD88 BLA | Dynein transport | ABHD5 PLIN5 PPI | TLR9-MyD88 inh | Beta2AR agonist
COc1ccc(C(=O)CCC(=O)NC2=NCCS2)cc1 | -5.3 | . | . | -13.3 | -4.4 | 12.6
CC(=O)Nc1ccc(S(=O)(=O)N2CCC(NC(=O)C(Cc3cccn3C)NC(C)=O)CC2)cc1 (configuration not stated) | -1.4 | -15.8 | 1.44 | 22.7* | 5.6 | 11.2
COc1cc(C=C2Cc3ccccc3C2=O)cc(OC)c1OC | 0.1 | . | . | 22.3* | . | .
Cc1cccc(C)c1NC(=O)C1(C)CSCC(=O)N1CCC(C)C (configuration not stated) | -3.9 | . | . | -1.4 | . | .
CN1C(=O)C(Cl)(Cl)C(=O)c2ccccc21 | -9.8 | 5.6 | -1.08 | 88.1* | -1.8 | 0.3
COc1cc(/C=C(\C#N)c2ccccn2)ccc1OCc1ccccc1Cl | 2.5 | -0.3 | -0.138 | -0.7 | -5.6 | 8.9
CCN=c1scc(-c2cccs2)n1/N=C/c1cc(OC)ccc1O | 0.3 | 10.1 | 0.592 | 1.2 | 7.9 | 10.9
CC1(C)CC(=O)C2=C(C1)N=C1c3ccccc3C(=O)C1C2c1ccc(Cl)cc1 (configuration not stated) | -12.0 | 14.0 | -0.173 | 22.1* | 1.6 | 8.7
CC(C)OC(=O)C(C(=O)C(F)(F)F)c1cc(NS(=O)(=O)c2ccc3ccccc3c2)c2ccccc2c1O (configuration not stated) | 14.1 | 2.4 | -0.233 | 41.2* | -5.1 | 18.4
CCOC(=O)C(C)CC(C)C(=O)N1CCOCCOCCN(C(=O)C(C)CC(C)C(=O)OCC)CCOCC1 (configuration not stated) | -12.8 | 8.4 | -0.109 | -2.5 | -5.2 | 1.2
CCC(C)[C@@H](NC(=O)OC(C)(C)C)c1nnc(S(=O)(=O)Cc2cccc(C)c2)o1 (some centres not stated) | 23.7* | 12.8 | -2.21 | 73.2* | 7.9 | 33.1
CC(=O)N1CCN(c2ccc(NC(=O)c3ccco3)cc2Cl)CC1 | 6.7 | . | . | 1.2 | -1.9 | -13.1
CNC(=O)/C(C#N)=C/c1c(N(Cc2ccccc2)Cc2ccccc2)nc2c(C)cccn2c1=O | 1.7 | 2.0 | -0.0357 | 7.2 | -7.4 | 60.5*
O=C(COc1cccc(F)c1)NNC(=O)Cc1ccc(Br)cc1 | 2.9 | . | . | -7.9 | 0.9 | -2.1
CCOC(=O)c1cc2c(=O)n3cccc(C)c3nc2n(Cc2ccco2)c1=NC(=O)c1ccccc1 | -9.8 | -2.3 | 0.435 | 22.3* | 10.6 | 16.5
N#Cc1c(-c2ccccc2)nc(SCC(=O)NC2CCCCC2)[nH]c1=O | 6.8 | 4.5 | 0.732 | 2.0 | 4.6 | -6.3
O=C(/C=C/c1ccccc1)c1ccccn1 | 5.7 | 2.9 | -3.79* | 23.1* | 1.1 | 4.0
C=CCn1c(SCC(=O)NCCCC)nc2scc(-c3ccco3)c2c1=O | -1.0 | -6.6 | -0.377 | 39.7* | 2.9 | 1.8
c1ccc(CNc2nc(NCc3ccccc3)c3ccccc3n2)cc1 | 1.1 | . | -4.54 | 11.3 | -10.0 | 72.0*
C=CC[C@@H](CC(=O)N(CCO)Cc1ccccc1)C(=O)NC[C@H](OC(=O)[C@@H](CC=C)CC(=O)OC(C)(C)C)c1ccccc1 | 3.0 | . | . | 22.5* | 3.3 | -8.2
O=C(O)c1cn(-c2ccc(F)c(F)c2)c2c(F)c(F)c(F)c(F)c2c1=O | -3.3 | -2.0 | -6.36* | -9.4 | -2.7 | 5.2
Cc1cc(=O)oc2cc(OC(C)C(=O)Nc3ccc(N4CCCCC4)cc3)ccc12 (configuration not stated) | -5.1 | . | . | 1.2 | -1.6 | 13.7
C[C@@H]1OC(C2CCCCC2)N(C)[C@H]2C[C@H]3c4[nH]c5ccccc5c4CCN3C[C@@H]12 (some centres not stated) | 7.4 | . | . | -7.2 | . | .
CC1(C(=O)NCc2ccccc2)CSCC(=O)N1CCc1c[nH]c2ccccc12 (configuration not stated) | -2.6 | . | . | 10.8 | . | .
Cc1cccc(/C=N/NC(=O)c2cc(-c3cccnc3)nc3c2c(C)nn3-c2ccccc2)c1 | 0.6 | -8.8 | i | 3.4 | -5.2 | 103.4*
SMILES | NOD2 RIPK2 PPI | TLR4-MyD88 BLA | Dynein transport | ABHD5 PLIN5 PPI | TLR9-MyD88 inh | Beta2AR agonist
COCOc1cccc(CN2CCC2(C)C(=O)Nc2cc(OC)ccc2OC)c1 (configuration not stated) | 2.2 | . | . | 0.6 | . | .
CC(C)(C)OC(=O)N[C@@H](Cc1ccccc1)c1nnc(S(=O)(=O)Cc2ccccc2)o1 | . | 14.0 | -4.31* | . | . | .
Cc1ccc(S(=O)(=O)N(C)CC(=O)N(C)Cc2cccs2)cc1 | -10.6 | . | . | -9.4 | -10.8 | .
O=C(/C=C/c1ccc2c(c1)OCO2)NCCSCc1ccc(Cl)cc1Cl | -1.1 | -2.8 | -0.532 | -7.1 | 0.4 | 96.2*
COc1ccc(C(=O)NN(C)c2nc(-c3ccccc3)nnc2C(F)(F)F)cc1 | -4.8 | 2.7 | 1.02 | 1.1 | -0.2 | 49.1*
O=C(N/N=C1\CCCc2c1[nH]c1ccc(Cl)cc21)c1ccncc1 | 0.5 | . | . | 12.2 | -18.8 | 44.7*
Cc1ccccc1/C=C1\C(=O)Nc2ccc(F)cc21 | 6.5 | . | . | 3.8 | -12.4 | 0.7
CC(C)NC(=O)c1csc(COCCO)n1 | -6.6 | . | . | 2.1 | . | .
COc1ccc(C=CC(=O)c2ccc(OCc3ccccc3)c(OC)c2)cc1OC | -3.9 | . | . | 10.9 | 4.6 | .
O=C(Nc1ccc(Nc2ccccc2)cc1)c1ccc(Cl)cc1 | -2.0 | . | . | -6.2 | 6.0 | 1.3
Cc1nn(-c2ccccc2)c(C)c1/C=N/NC(=O)c1cc(-c2ccccc2)n[nH]1 | 10.0 | -1.4 | -0.000667 | -3.3 | 1.0 | 68.2*
Cc1cccc(C)c1NC(=O)C(C)n1c(-c2ccc(=O)[nH]c2)nc2ccccc21 (configuration not stated) | -6.7 | . | . | 0.9 | . | .
Cc1c(Cl)cccc1NC(=S)NCc1ccccc1 | -3.2 | -11.9 | 1.04 | -4.5 | -4.4 | 0.6
Cc1ccc(/C=C2\CCOC2=O)cc1 | -4.5 | . | 0.972 | 0.8 | -10.1 | -2.0
CN1OC[C@@H]2CN(S(=O)(=O)c3cccc(C(F)(F)F)c3)[C@H](c3ccc(N4CCCCC4)cc3)C[C@@H]21 | -14.6 | . | . | -3.1 | . | .
Cc1cc(=O)oc2cc(OCC(=O)Nc3ccc(N4CCC(C)CC4)cc3)ccc12 | -5.0 | . | . | -2.1 | -7.1 | 51.0*
CN(C)CCCn1c2c(c(SCC(=O)Nc3cccc4ccccc34)nc1=O)CCCC2 | 2.4 | . | . | -8.5 | -3.0 | -3.0
O=C(/C=C/c1ccc2c(c1)OCO2)NCCSCc1cccc(Cl)c1 | 5.0 | -2.0 | 0.458 | 4.4 | -4.0 | 44.2*
COc1ccc(-c2cc3ccccc3oc2=O)cc1NC(=S)NC(=O)c1ccc2c(c1)OCCO2 | 0.1 | -5.3 | 1.31 | -7.0 | -5.2 | 42.5*
Cc1cc(C)cc(NS(=O)(=O)CCCS(=O)(=O)Nc2cc(C)cc(C)c2)c1 | 0.6 | . | . | -7.0 | 0.5 | 5.1
Cc1cc(NC(=O)C(C)SCC(=O)N(C)CC(=O)Nc2ccc(F)cc2)no1 (configuration not stated) | -3.9 | . | . | 23.1* | 0.0 | -7.1
CCCN=C1N/C(=C\c2ccco2)C(=O)N1c1ccccc1 | -1.2 | -14.0 | 0.744 | 0.6 | 5.1 | -7.2
